# Assay results published in ChEMBL document CHEMBL1132231, “New generation dopaminergic agents. 6. Structure-activity relationship studies of a series of 4-(aminoethoxy)indole and 4-(aminoethoxy)indolone derivatives based on the newly discovered 3-hydroxyphenoxyethylamine D2 template” (J Med Chem, 1999).
# Key:
# [1] = target: T1, 5-hydroxytryptamine receptor 1A (Rattus norvegicus, UniProt P19327); experiment: The compound was tested for binding affinity on [3H]8-OH-DPAT as specific ligand on 5-hydroxytryptamine 1A receptor in rat hippocampus; format: tissue-based
# T1 sequence (P19327 whole entry): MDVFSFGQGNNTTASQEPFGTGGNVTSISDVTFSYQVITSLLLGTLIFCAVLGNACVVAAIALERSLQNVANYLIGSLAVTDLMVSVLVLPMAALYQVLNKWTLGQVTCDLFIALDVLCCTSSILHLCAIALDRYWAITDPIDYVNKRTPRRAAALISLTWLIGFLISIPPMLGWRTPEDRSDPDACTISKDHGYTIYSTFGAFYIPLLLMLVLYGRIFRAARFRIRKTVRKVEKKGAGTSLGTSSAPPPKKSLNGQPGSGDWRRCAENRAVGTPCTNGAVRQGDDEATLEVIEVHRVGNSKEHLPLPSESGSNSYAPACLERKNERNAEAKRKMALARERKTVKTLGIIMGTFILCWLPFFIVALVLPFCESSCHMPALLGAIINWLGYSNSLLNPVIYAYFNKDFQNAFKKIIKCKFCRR
# Outline: (§1)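 Rat hippocampal homogenates labelled with [3H]-8-OH-DPAT (1.8 nM), incubated 10 min at 37 °C. Stopped with cold 50 mM Tris pH 7.7. Test compounds run in triplicate at at least eight concentrations. IC50 found by nonlinear regression and converted to apparent Ki by Cheng-Prusoff. Ki values are means of at least two experiments ± SEM; values without SEM are single determinations.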
# [2] = target: T2, Adrenergic receptor alpha-1 (Rattus norvegicus, UniProt P15823+P23944+P43140); experiment: In vitro binding affinity towards alpha-1 adrenergic receptor by the displacement of [3H]prazosin radioligand in rat cortical homogenates
# T2 sequence (P15823 whole entry): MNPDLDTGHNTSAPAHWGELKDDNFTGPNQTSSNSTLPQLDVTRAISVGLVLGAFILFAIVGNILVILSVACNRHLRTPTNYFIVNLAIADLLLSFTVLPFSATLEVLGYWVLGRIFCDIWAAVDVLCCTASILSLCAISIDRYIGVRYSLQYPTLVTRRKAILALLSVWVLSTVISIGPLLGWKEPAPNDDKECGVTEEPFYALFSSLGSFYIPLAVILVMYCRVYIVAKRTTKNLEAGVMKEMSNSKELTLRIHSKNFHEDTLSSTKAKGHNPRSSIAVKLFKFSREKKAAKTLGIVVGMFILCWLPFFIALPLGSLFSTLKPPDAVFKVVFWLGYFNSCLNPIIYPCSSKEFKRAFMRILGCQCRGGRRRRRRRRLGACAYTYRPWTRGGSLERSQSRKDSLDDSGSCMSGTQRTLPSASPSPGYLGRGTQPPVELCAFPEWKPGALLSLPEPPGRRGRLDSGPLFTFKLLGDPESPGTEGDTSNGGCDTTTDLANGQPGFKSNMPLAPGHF
# T2 sequence (P23944 whole entry): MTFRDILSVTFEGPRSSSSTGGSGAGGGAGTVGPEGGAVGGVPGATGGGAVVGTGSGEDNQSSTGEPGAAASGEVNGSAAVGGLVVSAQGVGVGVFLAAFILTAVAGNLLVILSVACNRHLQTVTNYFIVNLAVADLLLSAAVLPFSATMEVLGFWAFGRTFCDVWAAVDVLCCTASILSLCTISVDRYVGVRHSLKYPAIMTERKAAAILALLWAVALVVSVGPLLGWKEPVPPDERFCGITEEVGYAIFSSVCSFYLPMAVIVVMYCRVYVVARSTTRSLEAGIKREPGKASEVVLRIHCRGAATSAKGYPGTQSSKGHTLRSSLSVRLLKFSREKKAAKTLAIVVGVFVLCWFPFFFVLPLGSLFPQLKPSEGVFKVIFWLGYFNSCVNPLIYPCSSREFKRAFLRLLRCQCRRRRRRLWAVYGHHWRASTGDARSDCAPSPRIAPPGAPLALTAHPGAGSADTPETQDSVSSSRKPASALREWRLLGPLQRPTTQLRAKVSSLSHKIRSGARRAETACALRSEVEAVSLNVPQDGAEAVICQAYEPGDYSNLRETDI
# T2 sequence (P43140 whole entry): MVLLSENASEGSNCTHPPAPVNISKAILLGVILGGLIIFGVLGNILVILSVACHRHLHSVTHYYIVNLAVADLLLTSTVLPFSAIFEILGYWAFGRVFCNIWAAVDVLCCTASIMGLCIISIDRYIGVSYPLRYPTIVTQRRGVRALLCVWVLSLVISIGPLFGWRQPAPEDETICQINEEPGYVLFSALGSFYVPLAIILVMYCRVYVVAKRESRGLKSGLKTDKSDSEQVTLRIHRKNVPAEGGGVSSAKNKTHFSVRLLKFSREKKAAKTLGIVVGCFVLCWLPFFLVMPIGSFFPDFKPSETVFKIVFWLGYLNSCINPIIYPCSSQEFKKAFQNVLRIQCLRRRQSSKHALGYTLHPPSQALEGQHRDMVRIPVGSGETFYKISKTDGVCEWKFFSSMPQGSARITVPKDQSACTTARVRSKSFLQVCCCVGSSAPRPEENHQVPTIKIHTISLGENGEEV
# Outline: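 Rat cortical homogenates labelled with [3H]prazosin (0.2 nM), incubated 30 min at 25 °C. Stopped with cold 50 mM Tris pH 7.4, then rapid filtration. Triplicate, at least eight concentrations. Nonlinear regression gave IC50, converted to apparent Ki by Cheng-Prusoff. Means of at least two experiments ± SEM; values without SEM are single determinations.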
# D(2) dopamine receptor [3] = target: T3, D(2) dopamine receptor (Rattus norvegicus, UniProt P61169); experiment: In vitro high binding affinity towards Dopamine receptor D2 by the displacement of [3H]quinpirole radioligand in rat striatal membranes; format: cell membranes, Membrane
# T3 sequence (P61169 whole entry): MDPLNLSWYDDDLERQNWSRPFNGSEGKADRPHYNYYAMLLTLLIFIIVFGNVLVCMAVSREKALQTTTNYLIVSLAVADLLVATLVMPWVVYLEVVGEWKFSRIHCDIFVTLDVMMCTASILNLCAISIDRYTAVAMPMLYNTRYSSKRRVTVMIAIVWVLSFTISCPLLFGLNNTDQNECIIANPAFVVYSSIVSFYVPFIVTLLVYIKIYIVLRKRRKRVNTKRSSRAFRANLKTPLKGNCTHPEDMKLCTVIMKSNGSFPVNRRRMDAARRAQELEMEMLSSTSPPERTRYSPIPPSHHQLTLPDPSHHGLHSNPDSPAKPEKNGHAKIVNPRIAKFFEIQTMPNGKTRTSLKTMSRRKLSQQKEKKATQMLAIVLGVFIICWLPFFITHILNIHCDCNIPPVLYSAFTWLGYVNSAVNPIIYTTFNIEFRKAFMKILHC
# D(2) dopamine receptor [4] = target: T3, D(2) dopamine receptor; experiment: In vitro low binding affinity towards Dopamine receptor D2 by the displacement of [3H]spiperone radioligand in rat striatal membranes; format: cell membranes, Membrane
# [5] = target: D(2) dopamine receptor (Rattus norvegicus) (UniProt P61169); experiment: Ratio of Dopamine D2 receptor (low)and Dopamine D2 receptor (high)
# D(2) dopamine receptor (Rattus norvegicus), sequence (P61169 whole entry): as above
# Outline: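 Ratio Ki(low)/Ki(high). Ki(low) comes from displacement of 1 nM [3H]spiperone in striatal membranes with 1 mM GppNHp and NaCl, 37 °C for 5 min. […] Both Ki values derived by Cheng-Prusoff from nine concentrations in triplicate; the ratio serves as an estimate of intrinsic activity.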
# [6] = target: T1, 5-hydroxytryptamine receptor 1A; experiment: In vitro binding affinity towards 5-hydroxytryptamine 1A r receptor by the displacement of [3H]8-OH-DPAT radioligand in rat hippocampal homogenates; format: tissue-based, Hippocampus; outline: as §1
Ki [1],Ki [2],Ki (D(2) dopamine receptor [3]),Ki (D(2) dopamine receptor [4]),Ratio [5],Ki [6],SMILES
18 nM,675 nM,9.7 nM,39.3 nM,4,,c1ccc(CNCCOc2cccc3[nH]ccc23)cc1
30 nM,60 nM,3 nM,16.6 nM,6,,O=C(c1c[nH]c2cccc(OCCNCc3ccccc3)c12)C(F)(F)F
,8.5 nM,4.8 nM,15.7 nM,3,0.5 nM,Clc1c[nH]c2cccc(OCCNCCCCc3ccccc3)c12
